Experimental data published in ChEMBL document CHEMBL3870321, “Substituted 4-morpholine N-arylsulfonamides as γ-secretase inhibitors” (Eur J Med Chem, 2016).

Experiments:
Cytochrome P450 3A4 [1] = target: T1, Cytochrome P450 3A4 (Homo sapiens, UniProt P08684); assay: Inhibition of recombinant human CYP3A4 expressed in baculovirus infected insect cells using fluorescent substrate; format: ADME
Cytochrome P450 3A4 [2] = target: T1, Cytochrome P450 3A4; assay: Inhibition of recombinant human CYP3A4 expressed in baculovirus infected insect cells preincubated for 30 mins using fluorescent substrate; format: ADME
[3] = Inhibition of gamma-secretase in HEK293 cells expressing human APP Swedish/London mutant assessed as reduction in amyloid beta 40 level after 5 hrs by sandwich immunoassay; format: cell-based; conditions: HEK293, 5 h
Summary of the method: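 HEK293 cells stably transfected with human APP cDNA carrying Swedish and London mutations were exposed to inhibitor for 5 h. Aβ40 in conditioned medium was measured by MSD sandwich immunoassay (TAG-G2-10/biotin-4G8). IC50 came from a four-parameter variable-slope nonlinear fit, with duplicate or triplicate measurements per experiment.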

[4] = Inhibition of gamma-secretase in HEK293 cells expressing APP London mutant assessed as reduction in amyloid beta 40 level after 5 hrs by immunoassay; conditions: Homo sapiens, HEK293, 5 h
Cytochrome P450 3A4 [5] = target: T1, Cytochrome P450 3A4; assay: Inhibition of CYP3A4 (unknown origin) preincubated with enzyme; format: ADME
Summary of the method: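 Recombinant CYP3A4 was pre-incubated with compound, and data were collected 30 min after the compound was combined with enzyme. Read-out was fluorescent product formed from a […] substrate. Values are means of two experiments.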

Cytochrome P450 3A4 [6] = target: T1, Cytochrome P450 3A4; assay: Inhibition of CYP3A4 (unknown origin); format: ADME
Summary of the method: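 Recombinant CYP3A4 was co-incubated with compound, and fluorescent product formed from a […] coumarin or fluorescein substrate was read out. Values are means of two experiments.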

[7] = AUC (0 to 6 hrs) in Sprague-Dawley rat at 30 mg/kg, po by LC-MS/MS analysis; format: ADME, organism-based; set-up: dose 30 mg/kg, time < 6 hr, route oral; conditions: in vivo
Summary of the method: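 Two fasted male Sprague-Dawley rats per compound, femoral-artery cannulated, were dosed orally in 0.5% methylcellulose. Serial heparinized blood was taken at 0.5, 1, 2, 3, 4 and 6 h, and plasma was stored at -20 °C. Compound levels were measured by LC-MS/MS using compound-specific SRM transitions from [MH]+, and AUC was taken over 0–6 h.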

Mus musculus = assay: In vivo inhibition of gamma-secretase in CRND8 transgenic mouse model of Alzheimers disease expressing APP Swedish/Indiana familial mutant assessed as reduction in amyloid beta 40 level in plasma at 30 mg/kg administered as single dose via oral gavage after 3 hrs by sandwich immunoassay; format: functional
Summary of the method: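 Transgenic CRND8 mice (5–7 weeks, male and female, counterbalanced, singly housed) received a single oral gavage dose in 20% hydroxypropyl-β-cyclodextrin. Mice were killed by CO2 at 3 h, and EDTA plasma was collected from the posterior vena cava. Plasma Aβ40 was quantified by MSD sandwich immunoassay (biotin-4G8/S-tag G2-10) and compared with a vehicle-only group.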

T1 sequence (P08684 whole entry): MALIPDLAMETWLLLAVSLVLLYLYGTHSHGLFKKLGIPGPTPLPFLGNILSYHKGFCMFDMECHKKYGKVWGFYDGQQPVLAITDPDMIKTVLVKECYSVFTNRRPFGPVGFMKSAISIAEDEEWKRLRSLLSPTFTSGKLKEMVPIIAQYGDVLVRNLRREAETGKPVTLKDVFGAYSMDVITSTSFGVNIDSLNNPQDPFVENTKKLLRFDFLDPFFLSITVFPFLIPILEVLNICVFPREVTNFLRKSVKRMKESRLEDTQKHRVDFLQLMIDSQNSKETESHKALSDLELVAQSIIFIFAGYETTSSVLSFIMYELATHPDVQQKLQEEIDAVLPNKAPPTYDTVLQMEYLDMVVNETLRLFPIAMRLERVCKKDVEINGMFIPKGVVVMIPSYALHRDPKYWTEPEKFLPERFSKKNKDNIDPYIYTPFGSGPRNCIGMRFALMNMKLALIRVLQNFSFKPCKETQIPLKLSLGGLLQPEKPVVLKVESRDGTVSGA

Structure (SMILES) | IC50 (Cytochrome P450 3A4 [1]) | IC50 (Cytochrome P450 3A4 [2]) | IC50 [3] | IC50 [4] | IC50 (Cytochrome P450 3A4 [5]) | IC50 (Cytochrome P450 3A4 [6]) | AUC(0-t) at 6 h [7] | inhibition in vivo at 30 mg/kg (Mus musculus)
O=C(CC1([C@H]2CO[C@H]3CCC[C@H]3N2S(=O)(=O)c2ccc(Cl)cc2)CC1)N1CC[C@@H](O)C1 | > 30 µM | > 30 µM | 0.016 µM |  |  |  |  | 
O=S(=O)(c1ccc(Cl)cc1)N1[C@H](c2cccc(F)c2)CCC[C@@H]1C1(O)CC1 |  |  |  | 0.316 µM | < 0.5 µM | < 0.9 µM |  | 
O=C(C(O)C1([C@H]2COC[C@@H](C3CC3)N2S(=O)(=O)c2ccc(Cl)cc2)CC1)N1C2CCC1CC(N1CCCCC1)C2 (stereo not given in full) | > 30 µM | > 30 µM | 0.024 µM |  |  |  | 267 ng·h/mL | 
C[C@H]1CN(C(C)(C)CO)CCN1C(=O)CC1([C@H]2COC[C@@H](C3CC3)N2S(=O)(=O)c2ccc(F)cc2)CC1 | > 30 µM | 2.2 µM | 0.014 µM |  |  |  |  | 
CC(C)(CO)N1CCN(C(=O)CC2([C@H]3COC[C@@H](C4CC4)N3S(=O)(=O)c3ccc(Cl)cc3)CC2)CC1 | > 30 µM | 1.9 µM | 0.0059 µM |  |  |  | 464 ng·h/mL | 89%
O=C(C(O)C1([C@H]2COC[C@@H](C3CC3)N2S(=O)(=O)c2ccc(Cl)cc2)CC1)N1CC2CCC(C1)N2 (stereo not given in full) | > 30 µM | 9 µM | 0.01 µM |  |  |  | 254 ng·h/mL | 
O=S(=O)(c1ccc(Cl)cc1)N1[C@@H](CO)CCC[C@H]1c1cccc(F)c1 |  |  |  | 0.671 µM | 30 µM | 13.9 µM |  | 
O=C(CC1([C@H]2COC[C@@H](C3CC3)N2S(=O)(=O)c2ccc(Cl)cc2)CC1)N1CC2CCC(C1)N2CCO | > 30 µM | < 0.4 µM | 0.006 µM |  |  |  | 2730 ng·h/mL | 
O=C(CC1([C@H]2CO[C@H]3CCC[C@H]3N2S(=O)(=O)c2ccc(Cl)cc2)CC1)N1CCC(CO)CC1 | 30 µM | 30 µM | 0.0018 µM |  |  |  | 36 ng·h/mL | 
CC(=O)N1CCN(C(=O)CC2([C@H]3COC[C@@H](C4CC4)N3S(=O)(=O)c3ccc(F)cc3)CC2)CC1 | 30 µM | 17 µM | 0.067 µM |  |  |  | 3160 ng·h/mL | 
O=C(CC1([C@H]2CO[C@H]3CCC[C@H]3N2S(=O)(=O)c2ccc(Cl)cc2)CC1)N1CCC(N2CCCCC2)CC1 | 21 µM | 8 µM | 0.0017 µM |  |  |  |  | 
O=C(CC1([C@H]2COC[C@@H](C3CC3)N2S(=O)(=O)c2ccc(F)cc2)CC1)N1CCC(N2CCCCC2)CC1 | > 30 µM | 1.5 µM | 0.03 µM |  |  |  | 575 ng·h/mL | 
O=C(CC1([C@H]2COC[C@@H](C3CC3)N2S(=O)(=O)c2ccc(Cl)cc2)CC1)N1C2CCC1CC(N1CCCCC1)C2 (stereo not given in full) | > 30 µM | 2 µM | 0.012 µM |  |  |  | 1290 ng·h/mL | 
O=C(CC1([C@H]2CO[C@H]3CCC[C@H]3N2S(=O)(=O)c2ccc(Cl)cc2)CC1)N1CC[C@@H](CO)C1 | 30 µM | 30 µM | 0.018 µM |  |  |  |  | 
CC(=O)N1C2CCC1CN(C(=O)CC1([C@H]3COC[C@@H](C4CC4)N3S(=O)(=O)c3ccc(Cl)cc3)CC1)C2 | 30 µM | 4.3 µM | 0.018 µM |  |  |  |  | 
O=C(CC1([C@H]2COC[C@@H](C3CC3)N2S(=O)(=O)c2ccc(F)cc2)CC1)N1CCN(CCO)CC1 | > 30 µM | 6.9 µM | 0.032 µM |  |  |  | 1970 ng·h/mL | 
O=C(CC1([C@H]2COC[C@@H](C3CC3)N2S(=O)(=O)c2ccc(Cl)cc2)CC1)N1CC2CCC(C1)N2 |  |  | 0.0035 µM |  |  |  | 1160 ng·h/mL | 
